{"source": "ChEMBL document CHEMBL2429831", "about": "“Synthesis, antitubercular and anticancer activity of new Baylis-Hillman adduct-derived N-cinnamyl-substituted isatin derivatives” (Med Chem Res, 2013)", "key": {"CHO": {"system": "CHO", "assay": "Cytotoxicity against CHO cells assessed as cell viability at 0.0000001 to 1 mM after 16 hrs by MTT assay", "assay_type": "cell-based, Cricetulus griseus", "settings": "chinese hamster", "how_it_was_run": "(§1)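 Cells seeded and incubated overnight at 37 °C in a CO2 incubator, then exposed to 1 mM, 100 μM, 100 nM and 100 pM (final) for 16 h at 37 °C, 5 % CO2. Medium removed, MTT (1 mg/mL in medium) added for 5 h, formazan dissolved in DMSO, absorbance read at 570 nm. Viability relative to 0.1 % DMSO solvent control (100 %). Triplicates, means.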"}, "COLO 205": {"system": "COLO 205", "assay": "Cytotoxicity against human COLO205 cells assessed as cell viability at 0.0000001 to 1 mM after 16 hrs by MTT assay", "assay_type": "functional, cell-based", "how_it_was_run": "as §1"}, "SUP-T1": {"system": "SUP-T1", "assay": "Cytotoxicity against human SupT1 cells assessed as cell viability at 0.0000001 to 1 mM after 16 hrs by MTT assay", "assay_type": "functional", "how_it_was_run": "as §1"}, "C6": {"system": "C6", "assay": "Cytotoxicity against rat C6 cells assessed as cell viability at 0.0000001 to 1 mM after 16 hrs by MTT assay", "assay_type": "functional", "how_it_was_run": "as §1"}, "[1]": {"system": "Mycobacterium tuberculosis", "assay": "Antitubercular activity against Mycobacterium tuberculosis H37Rv ATCC 27294 assessed as growth inhibition after 28 days by agar dilution method", "assay_type": "functional", "settings": "H37Rv ATCC 27294, 672 h", "how_it_was_run": "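Agar dilution in Middlebrook 7H11 with 10 % OADC, duplicate plates; compounds dissolved in DMSO and diluted twofold to give ten serial dilutions. Inoculum grown on 7H11/OADC slants, adjusted to 1 mg/mL wet weight in 0.05 % Tween 80 saline, diluted 10−2 (~10^7 cfu/mL); 5 μL spotted. Incubated at 37 °C, read at 28 days; MIC = lowest concentration completely inhibiting growth.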"}}, "note": "Activity calls are given as the source filed them. The rule behind the calls is not given here."}
{"smiles": "COC(=O)/C(=C/c1ccc([N+](=O)[O-])cc1)CN1C(=O)C(=O)c2ccccc21", "values": [{"measurement": "Activity", "setting": "CHO", "value": "Toxic"}, {"measurement": "Activity", "setting": "COLO 205", "value": "Active"}, {"measurement": "Activity", "setting": "SUP-T1", "value": "Active"}, {"measurement": "Activity", "setting": "C6", "value": "Active"}, {"measurement": "MIC", "setting": "[1]", "value": 6.25, "unit": "µg/mL"}]}
{"smiles": "COC(=O)/C(=C/c1ccc([N+](=O)[O-])cc1)CN1C(=O)C(=O)c2cc(Br)ccc21", "values": [{"measurement": "Activity", "setting": "CHO", "value": "Non-toxic"}, {"measurement": "Activity", "setting": "COLO 205", "value": "Active"}, {"measurement": "Activity", "setting": "SUP-T1", "value": "<20", "unit": "%"}, {"measurement": "Activity", "setting": "C6", "value": "<20", "unit": "%"}, {"measurement": "MIC", "setting": "[1]", "value": 1.56, "unit": "µg/mL"}]}
{"smiles": "COC(=O)/C(=C/c1ccc(Br)cc1)CN1C(=O)C(=O)c2ccccc21", "values": [{"measurement": "Activity", "setting": "CHO", "value": "Toxic"}, {"measurement": "Activity", "setting": "COLO 205", "value": "Active"}, {"measurement": "Activity", "setting": "SUP-T1", "value": "Active"}, {"measurement": "Activity", "setting": "C6", "value": "Active"}, {"measurement": "MIC", "setting": "[1]", "value": 25, "unit": "µg/mL"}]}
{"smiles": "COC(=O)/C(=C/c1ccccc1)CN1C(=O)C(=O)c2cc(Br)ccc21", "values": [{"measurement": "Activity", "setting": "CHO", "value": "Toxic"}, {"measurement": "Activity", "setting": "COLO 205", "value": "Active"}, {"measurement": "Activity", "setting": "SUP-T1", "value": "Active"}, {"measurement": "Activity", "setting": "C6", "value": "Active"}, {"measurement": "MIC", "setting": "[1]", "value": 12.5, "unit": "µg/mL"}]}
{"smiles": "COC(=O)/C(=C/c1ccc(Br)cc1)CN1C(=O)C(=O)c2cc(F)ccc21", "values": [{"measurement": "Activity", "setting": "CHO", "value": "Toxic"}, {"measurement": "Activity", "setting": "COLO 205", "value": "Active"}, {"measurement": "Activity", "setting": "SUP-T1", "value": "Active"}, {"measurement": "Activity", "setting": "C6", "value": "Active"}, {"measurement": "MIC", "setting": "[1]", "value": 6.25, "unit": "µg/mL"}]}
{"smiles": "COC(=O)/C(=C/c1ccc(Br)cc1)CN1C(=O)C(=O)c2cc(Cl)ccc21", "values": [{"measurement": "Activity", "setting": "CHO", "value": "Toxic"}, {"measurement": "Activity", "setting": "COLO 205", "value": "Active"}, {"measurement": "Activity", "setting": "SUP-T1", "value": "Active"}, {"measurement": "Activity", "setting": "C6", "value": "Active"}, {"measurement": "MIC", "setting": "[1]", "value": 6.25, "unit": "µg/mL"}]}
{"smiles": "COC(=O)/C(=C/c1ccccc1)CN1C(=O)C(=O)c2ccccc21", "values": [{"measurement": "Activity", "setting": "CHO", "value": "Toxic"}, {"measurement": "Activity", "setting": "COLO 205", "value": "Active"}, {"measurement": "Activity", "setting": "SUP-T1", "value": "Active"}, {"measurement": "Activity", "setting": "C6", "value": "Active"}, {"measurement": "MIC", "setting": "[1]", "value": 25, "unit": "µg/mL"}]}
{"smiles": "COC(=O)/C(=C/c1ccccc1)CN1C(=O)C(=O)c2cc(F)ccc21", "values": [{"measurement": "Activity", "setting": "CHO", "value": "Toxic"}, {"measurement": "Activity", "setting": "COLO 205", "value": "Active"}, {"measurement": "Activity", "setting": "SUP-T1", "value": "Active"}, {"measurement": "Activity", "setting": "C6", "value": "Active"}, {"measurement": "MIC", "setting": "[1]", "value": 12.5, "unit": "µg/mL"}]}
{"smiles": "COC(=O)/C(=C/c1ccc(Br)cc1)CN1C(=O)C(=O)c2cc(Br)ccc21", "values": [{"measurement": "Activity", "setting": "CHO", "value": "Toxic"}, {"measurement": "Activity", "setting": "COLO 205", "value": "Active"}, {"measurement": "Activity", "setting": "SUP-T1", "value": "Active"}, {"measurement": "Activity", "setting": "C6", "value": "Active"}, {"measurement": "MIC", "setting": "[1]", "value": 12.5, "unit": "µg/mL"}]}
{"smiles": "COC(=O)/C(=C/c1ccccc1)CN1C(=O)C(=O)c2cc(Cl)ccc21", "values": [{"measurement": "Activity", "setting": "CHO", "value": "Toxic"}, {"measurement": "Activity", "setting": "COLO 205", "value": "Active"}, {"measurement": "Activity", "setting": "SUP-T1", "value": "Active"}, {"measurement": "Activity", "setting": "C6", "value": "Active"}, {"measurement": "MIC", "setting": "[1]", "value": 12.5, "unit": "µg/mL"}]}
{"smiles": "CC[C@@H](CO)NCCN[C@@H](CC)CO", "note": "[ETHAMBUTOL]", "values": [{"measurement": "MIC", "setting": "[1]", "value": 7.64, "unit": "µg/mL"}]}
{"smiles": "NC(=O)c1cnccn1", "note": "[PYRAZINAMIDE]", "values": [{"measurement": "MIC", "setting": "[1]", "value": 50.8, "unit": "µg/mL"}]}
{"smiles": "NNC(=O)c1ccncc1", "note": "[ISONIAZID]", "values": [{"measurement": "MIC", "setting": "[1]", "value": 0.36, "unit": "µg/mL"}]}
{"smiles": "COC(=O)/C(=C/c1ccc([N+](=O)[O-])cc1)CN1C(=O)C(=O)c2cc(F)ccc21", "values": [{"measurement": "Activity", "setting": "CHO", "value": "Toxic"}, {"measurement": "Activity", "setting": "COLO 205", "value": "Active"}, {"measurement": "Activity", "setting": "SUP-T1", "value": "Active"}, {"measurement": "Activity", "setting": "C6", "value": "Active"}, {"measurement": "MIC", "setting": "[1]", "value": 1.56, "unit": "µg/mL"}]}
{"smiles": "CO[C@H]1/C=C/O[C@@]2(C)Oc3c(C)c(O)c4c(O)c(c(/C=N/N5CCN(C)CC5)c(O)c4c3C2=O)NC(=O)/C(C)=C\\C=C\\[C@H](C)[C@H](O)[C@@H](C)[C@@H](O)[C@@H](C)[C@H](OC(C)=O)[C@@H]1C", "note": "[RIFAMPIN]", "values": [{"measurement": "MIC", "setting": "[1]", "value": 0.1, "unit": "µg/mL"}]}
{"smiles": "COC(=O)/C(=C/c1ccc([N+](=O)[O-])cc1)CN1C(=O)C(=O)c2cc(Cl)ccc21", "values": [{"measurement": "Activity", "setting": "CHO", "value": "Toxic"}, {"measurement": "Activity", "setting": "COLO 205", "value": "Active"}, {"measurement": "Activity", "setting": "SUP-T1", "value": "Active"}, {"measurement": "Activity", "setting": "C6", "value": "Active"}, {"measurement": "MIC", "setting": "[1]", "value": 1.56, "unit": "µg/mL"}]}
